Reference: ChEMBL document CHEMBL3763021 (Eur J Med Chem, 2016)

Columns and labels:
LS174T [1] = assay: Antitumor activity against human LS174T cells xenografted in BALB/C mouse assessed as tumor weight inhibition at 75 mg/kg, bid administered for 10 days measured twice per week; type: functional; details: 240 h, read-out: TGI
Method in brief: (§1)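 Male BALB/c nude mice, 18–20 g, kept under SPF conditions. LS-174T cells at 2.5×10^7 cells/mL were injected s.c. into the right flank, and tumors were grown to about 100 mm3. Mice were randomized, n=6 treated and n=9 vehicle. Oral dosing ran qd or bid for 10 days; vehicle controls got the same volume of solvent. Tumor volume = length×width²/2, measured twice weekly. IR = (control − treated)/control for tumor weight or volume at day 10.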

[2] = Inhibition of Sonic-induced hedgehog signalling in mouse NIH3T3 cells after 48 hrs by Gli-luciferase reporter assay; type: cell-based; details: NIH3T3, 48 h
Method in brief: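 NIH3T3 cells stably carrying a Gli-luciferase reporter were kept in DMEM with 10% FBS and 1 µg/mL puromycin, then seeded at 2×10^4 cells/well overnight at 37 °C. Compounds at 0.05–300 nM (8 concentrations) were added in medium with 0.5% FBS and 0.7 µg/mL Sonic Hh agonist, n=4 wells, for 48 h. Readout was the Firefly/Renilla luciferase ratio in lysates.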

[3] = Cmax in Sprague-Dawley rat at 1 mg/kg, iv by LC/MS/MS analysis; type: ADME, organism-based; parameters: dose 1 mg/kg, route intravenous; details: in vivo
Method in brief: (§2)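 Male SD rats, 180–240 g, 3 per compound; single dose of 1 mg/kg iv or 5 mg/kg po, dosing volume 5 mL/kg. Blood was sampled from 2 min to 24 h and centrifuged at 4 °C. Plasma underwent protein precipitation, then LC/MS/MS in SRM mode with an internal standard. Parameters were derived by noncompartmental analysis.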

[4] = Cmax in Sprague-Dawley rat at 5 mg/kg, po by LC/MS/MS analysis; type: ADME, organism-based; parameters: dose 5 mg/kg, route oral; details: in vivo; method in brief: as §2
[5] = AUC (0 to t) in Sprague-Dawley rat at 1 mg/kg, iv by LC/MS/MS analysis; type: ADME, organism-based; details: in vivo
Method in brief: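 Male SD rats, 3 per compound, 180–240 g, single iv dose at 1 mg/kg, dosing volume 5 mL/kg. Blood sampled at 2, 5, 15, 30 min and 1, 2, 4, 6, 8, 10, 24 h, then centrifuged at 4 °C. Plasma protein-precipitated and analysed by LC/MS/MS in SRM mode with internal standard. AUC(0-t) obtained by noncompartmental analysis.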

[6] = AUC (0 to t) in Sprague-Dawley rat at 5 mg/kg, po by LC/MS/MS analysis; type: ADME, organism-based; details: in vivo; method in brief: as §2
[7] = Apparent volume of distribution in Sprague-Dawley rat at 1 mg/kg, iv by LC/MS/MS analysis; details: in vivo
Rattus norvegicus = assay: Apparent volume of distribution in Sprague-Dawley rat at 5 mg/kg, po by LC/MS/MS analysis; details: in vivo
[8] = Clearance in Sprague-Dawley rat at 1 mg/kg, iv by LC/MS/MS analysis; type: ADME, organism-based; details: in vivo; method in brief: as §2
[9] = Clearance in Sprague-Dawley rat at 5 mg/kg, po by LC/MS/MS analysis; type: ADME, organism-based; details: in vivo; method in brief: as §2
[10] = Mean resident time (0 to t) in Sprague-Dawley rat at 1 mg/kg, iv by LC/MS/MS analysis; type: ADME, organism-based; details: in vivo; method in brief: as §2
[11] = Mean resident time (0 to t) in Sprague-Dawley rat at 5 mg/kg, po by LC/MS/MS analysis; type: ADME, organism-based; details: in vivo; method in brief: as §2
[12] = Half life in Sprague-Dawley rat at 1 mg/kg, iv by LC/MS/MS analysis; type: ADME, organism-based; details: in vivo; method in brief: as §2
[13] = Half life in Sprague-Dawley rat at 5 mg/kg, po by LC/MS/MS analysis; type: ADME, organism-based; details: in vivo; method in brief: as §2
[14] = Oral bioavailability in Sprague-Dawley rat at 5 mg/kg; type: ADME, organism-based; details: in vivo; method in brief: as §2
LS174T [15] = assay: Antiproliferative activity against human LS174T cells after 72 hrs by CellTiter-Glo luminescent cell viability assay; type: functional, cell-based
Method in brief: (§3)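 Cells were grown in DMEM with 10% FBS, seeded at a density suited to each line, and left 24 h at 37 °C. Compounds were prepared in DMSO, diluted in medium over a concentration series starting at 100 µM, and applied for 72 h. CellTiter-Glo reagent was added for 30 min at room temperature before reading luminescence. IC50 came from four-parameter curve fitting.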

[16] = Antiproliferative activity against human PC3 cells after 72 hrs by CellTiter-Glo luminescent cell viability assay; type: functional, cell-based; details: PC-3, 72 h; method in brief: as §3
[17] = Antiproliferative activity against human BxPC3 cells after 72 hrs by CellTiter-Glo luminescent cell viability assay; type: functional, cell-based; details: BXPC-3, 72 h; method in brief: as §3
LS174T [18] = assay: Antitumor activity against human LS174T cells xenografted in BALB/C mouse assessed as tumor weight inhibition at 18.75 mg/kg, bid administered for 10 days measured twice per week; type: functional; details: 240 h, read-out: TGI; method in brief: as §1
LS174T [19] = assay: Antitumor activity against human LS174T cells xenografted in BALB/C mouse assessed as tumor weight inhibition at 37.5 mg/kg, bid administered for 10 days measured twice per week; type: functional; details: 240 h, read-out: TGI; method in brief: as §1
Mus musculus [20] = assay: Toxicity in BALB/C mouse xenografted with human LS174T cells assessed as mortality at 18.75 to 75 mg/kg, bid administered for 10 days; type: organism-based; details: in vivo, 240 h
Method in brief: (§4)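 Male BALB/C nude mice (18–20 g) kept under SPF conditions. LS-174T cells at 2.5×10^7 cells/mL injected subcutaneously into the right flank. Once tumors reached about 100 mm3, mice were randomized to groups of 6 (vehicle group n = 9) and dosed orally once or twice daily for 10 days. Controls received solvent. Body weight and tumor volume were measured twice weekly and deaths recorded.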

Mus musculus [21] = assay: Toxicity in BALB/C mouse xenografted with human LS174T cells assessed as loss of body weight at 18.75 to 75 mg/kg, bid administered for 10 days measured twice per week; type: organism-based; details: in vivo, 240 h; method in brief: as §4
LS174T [22] = assay: Antitumor activity against human LS174T cells xenografted in BALB/C mouse assessed as tumor volume inhibition at 75 mg/kg, bid administered for 10 days measured twice per week; details: 240 h, read-out: TGI
LS174T [23] = assay: Antitumor activity against human LS174T cells xenografted in BALB/C mouse assessed as tumor volume inhibition at 18.75 mg/kg, bid administered for 10 days measured twice per week; type: functional; details: 240 h, read-out: TGI; method in brief: as §1
LS174T [24] = assay: Antitumor activity against human LS174T cells xenografted in BALB/C mouse assessed as tumor volume inhibition at 37.5 mg/kg, bid administered for 10 days measured twice per week; type: functional; details: 240 h, read-out: TGI; method in brief: as §1
LS174T [25] = assay: Potency index, ratio of GDC-0449 IC50 to compound IC50 for human LS174T cells; type: functional
PC-3 = assay: Potency index, ratio of GDC-0449 IC50 to compound IC50 for human PC3 cells; type: functional
BXPC-3 = assay: Potency index, ratio of GDC-0449 IC50 to compound IC50 for human BxPC3 cells; type: functional

Compound: Cc1ccc(CN2CCOCC2)cc1NC(=O)c1ccc(Nc2ncc(F)c(-c3ccc(OC(F)(F)F)cc3)n2)cc1
- inhibition in vivo at 75 mg/kg (LS174T [1]): 14.4%
- IC50 [2]: 0.00103 µM
- Cmax [3]: 1010 ng/mL
- Cmax [4]: 494 ng/mL
- AUC(0-t) [5]: 2030 ng·h/mL
- AUC(0-t) [6]: 4720 ng·h/mL
- Vd [7]: 4.67 L/kg
- Vd(app) (Rattus norvegicus): 12.03324 L/kg
- clearance [8]: 7.75 mL/min/kg
- CL/F [9]: 15.5 mL/min/kg
- MRT last [10]: 4.85 h
- MRT last [11]: 7.42 h
- half-life [12]: 6.98 h
- half-life [13]: 9.08 h
- bioavailability [14]: 37.2%
- IC50 (LS174T [15]): 9.1 µM
- IC50 [16]: 11.6 µM
- IC50 [17]: 14.5 µM
- inhibition in vivo at 18.75 mg/kg (LS174T [18]): 18.4%
- inhibition in vivo at 37.5 mg/kg (LS174T [19]): 17.3%
- Activity (Mus musculus [20]): Non-toxic
- Activity (Mus musculus [21]): Non-toxic
- inhibition in vivo at 75 mg/kg (LS174T [22]): 33.1%
- inhibition in vivo at 18.75 mg/kg (LS174T [23]): 34%
- inhibition in vivo at 37.5 mg/kg (LS174T [24]): 34.9%
- Ratio IC50 (LS174T [25]): 5
- Ratio IC50 (PC-3): 5.8
- Ratio IC50 (BXPC-3): 3
